Hits are enriched below; roughly 2.5% of the tested compounds scored in any of these assays.
SENP7 inh = inhibitors of human SENP7 protease | actives 1.5% (n = 330,000) | recombinant SENP7, Z-RLRGG-aminoluciferin luminescence, 40 min | inhibition, % at 5 µM | AID 434973 | Q9BQF6;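 active means inhibition above about 50% at the single test dose, limit read from the data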;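 further: plate controls were DMSO with enzyme for no effect and no enzyme buffer wells for full effect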
Target sequence (Q9BQF6 706-1050 limits assumed): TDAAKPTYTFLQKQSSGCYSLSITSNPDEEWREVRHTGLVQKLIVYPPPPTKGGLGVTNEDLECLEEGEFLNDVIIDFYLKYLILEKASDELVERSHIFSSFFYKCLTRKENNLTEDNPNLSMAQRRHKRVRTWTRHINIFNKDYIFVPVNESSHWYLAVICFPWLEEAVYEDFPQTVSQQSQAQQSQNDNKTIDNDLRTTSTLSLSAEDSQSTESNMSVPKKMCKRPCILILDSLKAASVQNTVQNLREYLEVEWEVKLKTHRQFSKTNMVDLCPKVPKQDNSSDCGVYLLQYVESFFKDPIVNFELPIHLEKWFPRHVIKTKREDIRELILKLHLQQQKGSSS
SENP6 block = inhibitors of human SENP6 protease. Recombinant SENP6 catalytic domain, aminoluciferin luminescence. inhibition, % at 10 µM. actives 1.8% (n = 330,000). AID 2599;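 active means inhibition above about 50% at the single tested dose, limit read from the data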;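 further: plate controls were DMSO wells with enzyme for no effect and DMSO wells lacking enzyme for full effect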
SENP8 block-1 = inhibitors of human SENP8 protease; Q96LD8; purified SENP8, Z-RLRGG-aminoluciferin cleavage, luminescence; inhibition, % at 10 µM; actives 1.2% (n = 330,000); in the data active means inhibition above about 50%
SENP8 block-2 = blocks human SENP8 cleavage of Nedd8 substrate | Q96LD8 | recombinant SENP8, Nedd8 substrate fluorescence | inhibition, % at 20 µM | actives 0.64% (n = 360,000) | AID 602440; in the data active means inhibition mostly above about 40%, no sharp cut-off; inactive means mostly below about 27%
SENP1 inh = SENP1 (human) catalytic domain inhibition. recombinant SENP1 catalytic domain, CyPet-SUMO1-YPet FRET cleavage. actives 0.21% (n = 360,000). inhibition, % at 10 µM;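 active means inhibition at least 30% at 10 µM, raw YFP signal under a set limit, fluorescence ratio 0.5 to 1.5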;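 further: 0% = enzyme with DMSO and 100% = no enzyme wells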
Target sequence (Q9P0U3 419-644 limits assumed): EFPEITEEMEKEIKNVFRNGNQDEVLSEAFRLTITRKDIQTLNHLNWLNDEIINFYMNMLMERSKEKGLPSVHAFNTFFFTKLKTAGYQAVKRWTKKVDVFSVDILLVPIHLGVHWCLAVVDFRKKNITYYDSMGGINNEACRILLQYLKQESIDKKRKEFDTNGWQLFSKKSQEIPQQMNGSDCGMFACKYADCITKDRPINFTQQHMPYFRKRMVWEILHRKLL
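Assay system – human recombinant His6-tagged SENP1 catalytic domain enzyme · Input – SENP1 enzyme, 20 pM final · Buffer or medium – Tris pH 8 buffer plus EDTA, NaCl, BME, BSA, NP40, catalase · Schedule – 50 min reaction at room temperature · Technique – FRET read of cyan and yellow fluorescence · Control set – no-enzyme wells low, DMSO-plus-enzyme wells high control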
SENP8 conf = human SENP8 inhibition, confirmed; shares compounds with SENP7 inh; Recombinant SENP8, Z-RLRGG-aminoluciferin luminescence, 60 min; inhibition, % at 12.5 µM; actives 40% (n = 6,200); AID 488912;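 active means mean inhibition across replicates above about 50%, limit read from the data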
SENP6 confirm = human SENP6 inhibition, confirmed | shares compounds with SENP7 inh | recombinant SENP6, Z-RLRGG-aminoluciferin luminescence | inhibition, % at 12.5 µM | actives 58% (n = 6,200) | AID 488915
SENP7 conf = confirmation of human SENP7 protease inhibitors; shares compounds with SENP7 inh; recombinant SENP7, Z-RLRGG-aminoluciferin luminescence, 40 min; inhibition, % at 12.5 µM; actives 69% (n = 6,200); AID 488917
Casp3 select = selectivity test for SENP inhibitors: human caspase-3 inhibition; shares compounds with SENP7 inh; purified caspase-3, Z-DEVD-aminoluciferin luminescence, 60 min; inhibition, % at 12.5 µM; actives 60% (n = 6,200);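 active means mean inhibition above about 50%, limit read from the data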;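 further: plate controls were enzyme with DMSO for no effect and wells without caspase-3 for full effect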
Luc interf = interferes with luciferase luminescence in SENP counter-screen; shares compounds with SENP7 inh; Pre-incubated SENP8/Z-RLRGG-aminoluciferin, luciferase luminescence interference; inhibition, % at 12.5 µM; actives 39% (n = 6,200);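 active means mean inhibition above about 50% when retested at one dose, limit read from the data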;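 further: plate controls were DMSO wells with completed reaction for no effect and substrate without enzyme for full effect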
* marks the source's active call; other numbers are inactive results; i = inactive; . = not tested or not shown.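 How the source made its calls, unless noted: active means mean inhibition above about 50% in the one-dose retest (limit read from the data); inactive means the rest.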

SMILES | SENP7 inh | SENP6 block | SENP8 block-1 | SENP8 block-2 | SENP1 inh | SENP8 conf | SENP6 confirm | SENP7 conf | Casp3 select | Luc interf
O=C(COC(=O)c1ccc2[nH]c3c(c2c1)CCCC3)Nc1ccccc1 | -3 | -7 | -16 | -126 | -61 | . | . | . | . | .
CCC(Oc1ccccc1)C(=O)OCC(=O)Nc1sccc1C(N)=O (centres undefined) | -1 | 5 | -11 | -6 | -24 | . | . | . | . | .
Oc1cccc2ccc(/C=C/c3ccccc3Cl)nc12 | 84* | 99* | 88* | -36 | 2 | 83* | 90* | 67* | 86* | 33
c1ccc(-c2nc3ccccc3s2)nc1 | 79* | 90* | 76* | -14 | -1 | 47 | 89* | 99* | 89* | 36
O=c1/c(=C/c2ccc(O)cc2)sc2n1CCCN=2 | 64* | 86* | 80* | 15 | -41 | 86* | 84* | 96* | 88* | 84*
COc1ccc(NC(=O)CSc2ncn(-c3ccccc3)n2)cc1Cl | 8 | 93* | 5 | 13 | 1 | 13 | 9 | 4 | 0 | 1
CCN(c1ccccc1)c1nc(=O)c2cccnc2s1 | 6 | 9 | 3 | -11 | 0 | . | . | . | . | .
O=C(Nc1ccc(COc2ccccc2)cc1)Nc1cccc(C(=O)O)c1 | 92* | 97* | 93* | 4 | 1 | 48 | 100* | 18 | 60* | 45
Cc1ccc(S(=O)(=O)N2CCCCC2)cc1C(=O)NCCCN1CCOCC1 | 4 | 1 | 7 | 0 | 1 | . | . | . | . | .
Brc1ccc(-c2nc(-c3ccccc3)no2)o1 | 92* | 90* | 85* | 10 | 4 | -4 | 87* | 99* | 70* | 28
O=C1C=C(Nc2ccc(F)cc2)c2ccccc2C1=O | 45 | 82* | 72* | -237 | -3 | 11 | 89* | 23 | 40 | -4
O=C(O)c1cccc(Nc2ncnc3sccc23)c1 | 86* | 91* | 80* | -19 | -30 | 92* | 91* | 100* | 64* | 88*
CCN(CC(=O)Nc1c(F)cccc1F)C(=O)CNC(=O)c1cccc(C)c1 | 2 | 19 | 8 | 18 | 1 | . | . | . | . | .
NCCNc1cc(N2CCCC2)ccc1[N+](=O)[O-] | 77* | -12 | 1 | 20 | 5 | -29 | -14 | -5 | -6 | -7
CN(C)c1ccc(N=Nc2cccc(F)c2)cc1 | 95* | 94* | 87* | 31 | 5 | 6 | 73* | 56* | 59* | 64*
O=Nc1c2nc3ccccc3n(O)c-2c2ccccc12 | 28 | 50* | 30 | -53 | 8 | 12 | 15 | 37 | 53* | 13
COc1ccc2nc(NC(=O)c3c(C)noc3C)sc2c1 | 83* | 78* | 73* | i | 0 | 83* | 81* | 97* | 88* | 65*
N#C/C(=C/c1ccco1)c1nc2ccccc2s1 | 78* | 38 | 86* | -10 | -28 | 82* | 86* | 95* | 85* | 55*
CC(=O)N1CCN(c2ccc(NC(=O)c3ccc(N4CCCC4)c([N+](=O)[O-])c3)cc2Cl)CC1 | -5 | -2 | 3 | 11 | 2 | . | . | . | . | .
O=C(NNC(=S)Nc1ccccc1)Nc1ccccc1 | -4 | 6 | -8 | 3 | 4 | . | . | . | . | .
COc1ccc(-c2nc3ccc([N+](=O)[O-])cc3[nH]2)cc1 | . | . | . | 13 | 0 | . | . | . | . | .
O=C(O)c1cc(N/N=C/c2ccc3c(c2)OCCO3)ccc1Cl | . | . | . | -69 | 0 | . | . | . | . | .
CCOC(=O)c1ccc(N/C=C/C(=O)c2ccco2)cc1 | -6 | 85* | 83* | -275 | -26 | 69* | 71* | 85* | 88* | 30
O=C(Nc1ccc(F)c(Cl)c1)c1ccc2c(c1)OCO2 | 76* | 88* | 81* | 5 | 3 | 5 | 90* | 100* | 84* | 33
CCOC(=O)c1sc(NC(=O)COC(=O)C(CCSC)NC(C)=O)nc1C (centres undefined) | 1 | 8 | -4 | -4 | -3 | . | . | . | . | .
SMILES | SENP7 inh | SENP6 block | SENP8 block-1 | SENP8 block-2 | SENP1 inh | SENP8 conf | SENP6 confirm | SENP7 conf | Casp3 select | Luc interf
Cc1nc(NC(=S)NC(=O)c2ccccc2)sc1C | 16 | 6 | -20 | 31 | 2 | . | . | . | . | .
Cc1ccc(C(=O)CSc2ccccn2)cc1 | 51* | 69* | 51* | 15 | 1 | 5 | 35 | -11 | 76* | 68*
COC(=O)/C=c1\sc2ncnn2c1=O | 6 | 85* | 7 | 16 | -1 | 6 | 1 | -4 | -3 | -2
CC(C)(C)C(=O)OCc1nc(-c2ccc(F)cc2)cs1 | 45 | 52* | 24 | 16 | 2 | -4 | 27 | 71* | 25 | 6
O=C(O)c1cccc(N/N=C/c2cccc3ccccc23)c1 | 55* | 97* | 95* | -35 | -32 | 100* | 100* | 103* | 94* | 99*
Cc1ccc(NC(=O)CSc2nc3ccccc3c(=O)n2CCCC(=O)NCCCN2CCOCC2)cc1 | -2 | -23 | 11 | 17 | 3 | . | . | . | . | .
NC(=O)c1ccc(NC(=O)c2ccc3c(c2)OCO3)cc1 | 46 | 9 | 0 | 12 | 3 | . | . | . | . | .
Cc1nn(-c2ccccc2)c(N)c1N=Nc1cccnc1 | -2 | -13 | -7 | 31 | 2 | . | . | . | . | .
Cc1ccccc1NC(=O)Nc1ccc2c(c1)OCO2 | 96* | 91* | 79* | 6 | 1 | 23 | 74* | 25 | 92* | 2
COC(=O)C1=C(CS(=O)(=O)c2cc(Cl)ccc2OC)NC(=O)NC1c1ccc(O)c(OC)c1 (centres undefined) | 14 | -2 | -5 | 11 | 0 | . | . | . | . | .
Cc1ccccc1NC(=S)Nc1cccc2cnccc12 | 86* | 98* | 88* | -152 | -14 | 16 | 33 | 19 | 10 | 6
Cc1nn(-c2ccccc2)c(Cl)c1/C=N/NC(=O)c1ccnn1C | 94* | 94* | 87* | 5 | -3 | 59* | 81* | 97* | 92* | 55*
CNc1cncc(-c2cccnc2)n1 | . | . | . | -477 | -10 | . | . | . | . | .
O=C(Nc1ccc([N+](=O)[O-])cc1Cl)c1cccc([N+](=O)[O-])c1 | . | . | . | 15 | 2 | . | . | . | . | .
